# Screens as filed in PubChem.
# A selection: hits, their analogues and other compounds. The true share with any hit is near 1.6%.
# DNA FID counter: compounds displacing fluorescent DNA intercalator, primary screen, artefact control for HCV NS3 helicase inhibitor project, biochemical, FID fluorescence | DNA fluorescent intercalator displacement | inhibition, % at 7.9 µM | actives 0.17% (n = 290,000) | AID 1845, 2009; in the data active means inhibition above about 37%;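 further: 0% = vehicle and 100% = reference compound; higher means more ethidium bromide displaced from hairpin DNA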
# UBC13 polyUb: UBC13 polyubiquitin chain formation inhibitors, primary screen, biochemical, TR-FRET, uHTS; Ubiquitin-conjugating enzyme E2 N (Homo sapiens), P61088; inhibition, % at 20 µM; actives 0.47% (n = 330,000); AID 485273, 2010; in the data active means inhibition above about 45%, passing the limit was not always enough; inconclusive means no clear call, values can overlap the other calls
# Neddyl block: inhibitors of cullin neddylation, primary screen, biochemical, TR-FRET, uHTS, NAE and Ubc12. calls only at 25 µM. actives 0.58% (n = 360,000); in the data active means inhibition above about 36%
# RAD54 branch: inhibitors of human RAD54 branch migration, primary screen, biochemical, fluorescence, single point. DNA repair and recombination protein RAD54-like (Homo sapiens), Q92698. RAD54 Holliday junction branch migration, FAM/BHQ fluorescence. inhibition, % at 10.4 µM. actives 0.14% (n = 360,000);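 active means mean normalized replicate activity at least 40 and at least half of replicates scoring 40 or more; inconclusive means only one of the two criteria met; inactive means mean below 40 and under half of replicates reaching 40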;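 further: 0% = median of neutral control wells and 100% = median of positive control wells; inhibitors cause a drop in the FAM fluorescence signal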
# Apaf1 inhib: inhibitors of human Apaf-1 apoptosome, primary screen, biochemical, DEVD-Rh110 fluorescence, uHTS. actives 0.71% (n = 330,000). inhibition, % at 20 µM. Apoptotic protease-activating factor 1 (Homo sapiens), O14727. reconstituted apoptosome caspase-3 activity; active means inhibition of at least 40% at 20 µM;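 further: plate controls were DMSO wells for no effect and DEVD-CHO caspase inhibitor wells for full effect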
# Target sequence (O14727 whole entry, looked up): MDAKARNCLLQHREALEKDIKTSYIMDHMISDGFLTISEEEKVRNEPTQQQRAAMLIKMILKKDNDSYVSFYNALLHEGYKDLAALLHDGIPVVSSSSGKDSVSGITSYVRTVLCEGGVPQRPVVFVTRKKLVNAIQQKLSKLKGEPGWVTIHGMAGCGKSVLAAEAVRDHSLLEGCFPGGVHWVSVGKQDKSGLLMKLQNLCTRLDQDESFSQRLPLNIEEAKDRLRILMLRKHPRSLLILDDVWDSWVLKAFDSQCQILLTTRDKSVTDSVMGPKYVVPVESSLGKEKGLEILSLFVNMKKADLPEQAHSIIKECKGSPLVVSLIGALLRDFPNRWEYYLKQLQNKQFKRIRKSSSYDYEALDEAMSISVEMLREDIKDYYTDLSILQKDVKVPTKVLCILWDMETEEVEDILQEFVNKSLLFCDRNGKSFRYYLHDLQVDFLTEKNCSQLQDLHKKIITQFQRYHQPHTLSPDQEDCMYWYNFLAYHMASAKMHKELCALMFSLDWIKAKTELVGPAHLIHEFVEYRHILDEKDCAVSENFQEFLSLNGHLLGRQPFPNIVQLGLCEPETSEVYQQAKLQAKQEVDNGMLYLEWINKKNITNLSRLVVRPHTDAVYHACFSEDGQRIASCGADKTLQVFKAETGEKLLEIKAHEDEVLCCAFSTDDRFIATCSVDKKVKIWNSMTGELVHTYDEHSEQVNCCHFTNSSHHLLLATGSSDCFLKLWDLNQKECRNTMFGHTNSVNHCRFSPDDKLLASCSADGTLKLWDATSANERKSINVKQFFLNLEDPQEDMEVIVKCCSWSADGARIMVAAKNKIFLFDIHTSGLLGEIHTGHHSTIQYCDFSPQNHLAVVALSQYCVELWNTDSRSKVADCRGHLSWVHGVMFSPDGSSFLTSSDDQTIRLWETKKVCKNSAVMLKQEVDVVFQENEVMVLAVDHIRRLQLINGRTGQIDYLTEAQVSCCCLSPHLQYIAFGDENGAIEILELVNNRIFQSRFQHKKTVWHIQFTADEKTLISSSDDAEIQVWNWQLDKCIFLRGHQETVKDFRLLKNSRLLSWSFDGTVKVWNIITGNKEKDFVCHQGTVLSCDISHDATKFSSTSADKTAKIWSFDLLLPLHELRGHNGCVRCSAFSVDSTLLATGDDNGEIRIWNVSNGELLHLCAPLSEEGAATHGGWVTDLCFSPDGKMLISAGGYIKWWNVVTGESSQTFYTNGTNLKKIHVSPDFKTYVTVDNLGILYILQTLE
#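 Material: biochemical Apaf-1 apoptosome reconstitution. Medium: Hepes buffer, pH 7.5. Also added: cytochrome c activation, bis-DEVD rhodamine 110 substrate. Timing: 30 min compound preincubation, 50 min activation, room temperature. Measured by: rhodamine 110 fluorescence at Ex 480/Em 540 nm.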
# RAD52 anneal inh: RAD52 DNA annealing inhibitors, primary screen, biochemical, FRET, single point, set 2; recombinant RAD52 DNA annealing, FRET fluorescence; inhibition, % at 18.7 µM; actives 0.46% (n = 360,000);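 active means every replicate showing at least 50% inhibition; inconclusive means mean inhibition at least 50% but not in every replicate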
# Casp3 UBC13 ctr: CASP3 inhibitor validation, counterassay for project on UBE2N polyubiquitination blockers, biochemical, one dose; actives 4% (n = 1,400); inhibition, % at 20 µM; AID 488856, 2010; shares compounds with UBC13 polyUb; Recombinant caspase-3, Caspase-Glo 3/7 luminescence, 60 min;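 active means mean inhibition across replicates above about 26%, limit read from the data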;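 further: plate controls were DMSO with caspase-3 for no effect and DMSO wells lacking enzyme for full effect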
# UBC13 confirm: UBC13 polyubiquitination inhibitors, single-point retest, confirmation, biochemical, TR-FRET, single concentration | inhibition, % at 10 µM | shares compounds with UBC13 polyUb | AID 488859, 2010 | actives 68% (n = 1,400); in the data active means inhibition above about 45%; inconclusive means no clear call, values can overlap the other calls
# An asterisk follows results filed as active; i = inactive; u = inconclusive; x = not tested or not shown.
SMILES,DNA FID counter,UBC13 polyUb,Neddyl block,RAD54 branch,Apaf1 inhib,RAD52 anneal inh,Casp3 UBC13 ctr,UBC13 confirm
COc1ccc2nc(C)cc(N/N=C/c3cccc(OC)c3O)c2c1,7,58*,i,108*,33,49,2,111*
Cc1ccc2c(c1)c1c3n2CCCNC3CCC1 (stereo not given),8,-3,i,13,11,x,x,x
C#CCOCCOCCOCCNc1nc(N2CCN(C(=O)CCCCCCCCCCNC(=O)[C@H](CCCCN)n3cc(CCCC(=O)O)nn3)CC2)nc(N2CCN(C(=O)CCCCCCCCCCNC(=O)[C@H](CCCN=C(N)N)n3cc(C[C@@H](C)CC)nn3)CC2)n1,x,123*,i,1,76*,x,-1,126*
Cc1ccc(S(=O)(=O)N2[C@@H]3CNC[C@H]2C3c2ccc(-c3cccc(F)c3)cc2)cc1 (stereo not given in full),x,x,x,x,x,37,x,x
C[C@H](CO)N1C[C@H](C)[C@@H](CN(C)C(=O)Nc2cccc3ccccc23)Oc2ccc(NC(=O)NC3CCCCC3)cc2C1=O,x,x,x,-4,x,0,x,x
CCN(CCCNC(=O)c1cc2c(-c3cccc(OC)c3)nn(C)c2s1)Cc1ccccc1,22,49*,x,29,7,-1,-5,47*
CN(C)CC(=O)N[C@@H]1CC[C@H](CCNC(=O)C2CCCC2)O[C@H]1CO,x,x,x,-6,x,-4,x,x
O=C(C[C@@H]1C[C@@H]2c3cc(NC(=O)NC4CCCC4)ccc3O[C@@H]2[C@H](CO)O1)NCCN1CCCCC1,x,x,x,-14,x,-3,x,x
C#CCOCCOCCOCCNc1nc(N2CCN(C(=O)[C@H](CCC(=O)O)n3cc(C(N)Cc4ccc(O)cc4)nn3)CC2)nc(N2CCN(C(=O)[C@H](CCCCN)n3cc(C(N)[C@H](C)CC)nn3)CC2)n1 (stereo not given in full),x,-7,x,x,-2,x,x,x
COc1ccccc1NC(=O)c1c(N=Cc2c(O)ccc3ccccc23)cnn1C,-8,58*,i,x,0,-30,0,66*
CCOC(=O)C(=NC1CCS(=O)(=O)C1)NNc1cc(Cl)ccc1Cl (stereo not given),-2,68*,i,4,-10,-17,-5,57*
C=C[C@H](COC(C)=O)N(Cc1ccc(OC(C)=O)c(OC)c1)S(=O)(=O)c1ccc(Br)cc1,x,x,x,2,x,18,x,x
O=C(Cn1nc(CNc2ccc(Br)cc2)[n+]2c1CCCCC2)c1ccc([N+](=O)[O-])cc1,29,52*,i,8,25,35,0,46*
CC1(C)Cc2c(sc3nc(-c4ccccc4)n(N)c(=O)c23)CO1,1,-2,i,-8,-1,x,x,x
C/C=C(\C)C(=O)NCCN1C2=NC[C@H](Cc3ccccc3)N2C[C@@H]1Cc1ccc(OC)cc1,x,22,i,-6,39,8,x,x
C[C@@H]1CN([C@@H](C)CO)C(=O)c2cc(C#CCN(C)C)cnc2O[C@H]1CN(C)Cc1ccccn1,x,x,x,-3,x,-28,x,x
O=C(CCC(=O)N1CCOc2ccc(Cl)cc21)NCCCN1CCN(c2ccccc2F)CC1,16,62*,i,-2,19,-2,2,43
O=C(C[C@@H]1C=C[C@@H](NC(=O)Nc2cc(F)ccc2F)[C@@H](CO)O1)NCc1ccccn1,x,x,x,-4,x,4,x,x
O=C(Nc1cccc2nsnc12)c1ccc(F)cc1,3,10,i,-1,1,x,x,x
COCC(=O)Nc1ccc2c(c1)C(=O)N(C)C[C@@H](OC)[C@@H](C)CN(C(=O)c1cnccn1)[C@H](C)CO2,x,x,x,-5,x,-3,x,x
COc1ccc(-c2cnc3c(c2)C(=O)N([C@H](C)CO)C[C@H](C)[C@@H](CN(C)C(=O)Cc2ccccn2)O3)cc1,x,x,x,0,x,3,x,x
CC(C)n1c(NCc2cc(Cl)ccc2O)nc2ccccc21,6,67*,i,2,15,-15,0,54*
COCCn1c(SCC(N)=O)nc2c(c1=O)SC(C)C2 (stereo not given),-7,49*,i,4,5,-7,-4,-4
C[C@H]1CN([C@@H](C)CO)C(=O)c2cc(NC(=O)NC3CCCCC3)ccc2O[C@@H]1CN(C)C(=O)NC1CCCCC1,x,x,x,-3,x,7,x,x
COc1ccccc1NC(=O)CN1CCC(n2c(C)nc3cc(F)ccc32)CC1,-26,104*,i,0,14,x,2,112*
c1cc2c(cc1C1CCCCC1)c1c3n2CCCNC3CCC1 (stereo not given),22,64*,i,x,32,x,2,72*
COc1ccccc1NC(=O)COC(=O)C12CC3CC(CC(Br)(C3)C1)C2,x,50*,i,-2,12,2,-3,44
